The test system of data set [1] is Pseudomonas aeruginosa. Briefly: Antibacterial activity against Pseudomonas aeruginosa assessed as induction of total membrane lysis at 4 times MIC after 1 hr by uranyl acetate/lead citrate staining-based transmission electron microscopic method. Type of data set: functional. The essentials: (§1)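 Overnight cultures in non-cation-adjusted MHB were diluted to OD 0.4. 1 mL aliquots were incubated 1 h at 37 °C with compound at 4 x MIC or without compound (control). Cells were washed in Tris buffer (pH 7.4) and fixed in 4% glutaraldehyde for 2 h at room temperature. They were post-fixed in 1% osmium tetroxide, ethanol/acetone dehydrated, epoxy embedded (60 °C, 48 h), ultrathin sectioned and imaged by TEM.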

Data set [2] relates to Staphylococcus aureus. Description: Antibacterial activity against Staphylococcus aureus assessed as induction of cell wall rupture at 4 times MIC after 1 hr by uranyl acetate/lead citrate staining-based transmission electron microscopic method. In kind it is functional. Summed up: as §1
The subject of data set [3] is Pseudomonas aeruginosa. Briefly: Antibacterial activity against Pseudomonas aeruginosa assessed as induction of cell blebbing at 4 times MIC after 1 hr by uranyl acetate/lead citrate staining-based transmission electron microscopic method. Type of data set: functional. The essentials: as §1
The test system of data set [4] is Candida albicans. Description: Antifungal activity against Candida albicans after 48 hrs in presence of 0.39 uM amphotericin B. In kind it is functional. Summed up:
(§2)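 C. albicans in RPMI (OD 0.1, diluted 1:100) was tested by two-fold compound dilution with 48 h incubation. The medium was supplemented with amphotericin B at 0.78 or 1.56 µM, giving a final 0.39 or 0.78 µM per well. MIC was read visually as no colony growth, from three concordant experiments each with three internal replicates.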

Data set [5] concerns Candida albicans. Description: Antifungal activity against Candida albicans after 48 hrs in presence of 0.78 uM amphotericin B. In kind it is functional. The essentials:
as §2

The test system of data set [6] is Pseudomonas aeruginosa. Description: Antibacterial activity against Pseudomonas aeruginosa after 18 hrs. Type of data set: functional. The essentials:
(§3)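 Broth microdilution in non-cation-adjusted MHB. Overnight 37 °C cultures adjusted to OD 0.1, then diluted 1:100. Two-fold compound dilutions were prepared in the plate before inoculation, with growth and sterility controls. Plates were incubated 18 h at 37 °C and read at OD600. MIC was the lowest concentration with no growth, from three concordant experiments each with three internal replicates.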

For data set [7], the system named is Staphylococcus aureus. Description: Antibacterial activity against Staphylococcus aureus assessed as decrease in intracellular density at 4 times MIC after 1 hr by uranyl acetate/lead citrate staining-based transmission electron microscopic method. Type of data set: functional, cell-based. The essentials:
as §1

The test system of data set [8] is Candida albicans. Description: Antifungal activity against Candida albicans after 48 hrs. Type of data set: functional. Summed up:
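A single C. albicans colony was taken into RPMI, adjusted to OD 0.1 and diluted 1:100. Two-fold compound dilutions were set up as for the bacterial microdilution and incubated 48 h. MIC was scored visually from colonies on the well bottoms as the lowest concentration with no growth, from three concordant experiments each with three internal replicates.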

Data set [9] relates to Staphylococcus aureus. Briefly: Antibacterial activity against Staphylococcus aureus after 18 hrs. In kind it is functional. Summed up: as §3
In a further data set the test system is Escherichia coli. Description: Antibacterial activity against Escherichia coli after 18 hrs. Type of data set: functional. Summed up: as §3
Data set [10] concerns Staphylococcus aureus. Briefly: Antibacterial activity against Staphylococcus aureus assessed as induction of cell membrane rupture at 4 times MIC after 1 hr by uranyl acetate/lead citrate staining-based transmission electron microscopic method. In kind it is functional. The essentials:
as §1

The test system of data set [11] is Pseudomonas aeruginosa. Briefly: Antibacterial activity against Pseudomonas aeruginosa assessed as induction of cell membrane rupture at 4 times MIC after 1 hr by uranyl acetate/lead citrate staining-based transmission electron microscopic method. In kind it is functional. Summed up: as §1
The nature of data set [12]: Solubility of the compound in water. In kind it is physicochemical. Particulars: buffer.

Experimental findings from ChEMBL document CHEMBL4028899, “Tyrocidine A Analogues Bearing the Planar d-Phe-2-Abz Turn Motif: How Conformation Impacts Bioactivity” (J Med Chem, 2017) are described below.

As usually defined, the MIC is the least concentration at which growth counts as inhibited.

≈ marks a conversion by molar mass, not a printed value. Calls of active or inactive are those of the source. The rule behind the calls is not given here. Square brackets hold non-standard residues; d marks the D form. Peptide text beside a SMILES is read from it. Orn = NCCC[C@H](N)C(=O)O; 2Abz = Nc1ccccc1C(=O)O

Turning to `CC(C)C[C@@H]1NC(=O)[C@H](CCCN)NC(=O)[C@H](C(C)C)NC(=O)[C@H](Cc2ccc(O)cc2)NC(=O)[C@H](CCCCN)NC(=O)[C@H](CC(N)=O)NC(=O)[C@@H](Cc2ccccc2)NC(=O)[C@H](Cc2ccccc2)NC(=O)c2ccccc2NC(=O)[C@@H](Cc2ccccc2)NC1=O` (cyclo([2Abz]F[dF]NKYV[Orn]L[dF])), the outcome in the data set with Pseudomonas aeruginosa [1], with Staphylococcus aureus [2], with Pseudomonas aeruginosa [3], in the data set on Staphylococcus aureus [7] and in the data set on Staphylococcus aureus [10] was Active. The MIC in the data set with Candida albicans [4] was found to be 0.78 µM; in the data set on Candida albicans [5], 0.39 µM; with Pseudomonas aeruginosa [6] it was 25 µM (≈ 32.3 µg/mL); in the data set on Candida albicans [8] it was 12.5 µM (≈ 16.2 µg/mL); in the data set with Staphylococcus aureus [9], 1.56 µM (≈ 2.02 µg/mL); against Escherichia coli, 12.5 µM (≈ 16.2 µg/mL).
`CC(C)C[C@@H]1NC(=O)[C@H](CCCN)NC(=O)[C@H](C(C)C)NC(=O)[C@H](Cc2ccc(O)cc2)NC(=O)[C@H](CCC(N)=O)NC(=O)[C@H](CC(N)=O)NC(=O)[C@@H](Cc2ccccc2)NC(=O)[C@H](Cc2ccccc2)NC(=O)[C@@H]2CCCN2C(=O)[C@@H](Cc2ccccc2)NC1=O` [TYROCIDINE A] (cyclo(F[dF]NQYV[Orn]L[dF]P)): the outcome in the data set with Staphylococcus aureus [2], in the data set with Staphylococcus aureus [7] and with Staphylococcus aureus [10] was Active. The MIC with Candida albicans [4] was found to be 0.78 µM; in the data set on Candida albicans [5], 0.39 µM; in the data set with Pseudomonas aeruginosa [6] it was 100 µM (≈ 127 µg/mL); with Candida albicans [8], 3.12 µM (≈ 3.97 µg/mL); with Staphylococcus aureus [9], 1.56 µM (≈ 1.98 µg/mL); in the data set on Escherichia coli, 25 µM (≈ 31.8 µg/mL). The outcome in the data set with Pseudomonas aeruginosa [11] was inactive.
Turning to `CC(C)C[C@@H]1NC(=O)[C@H](CCCN)NC(=O)[C@H](C(C)C)NC(=O)[C@H](Cc2ccc(O)cc2)NC(=O)[C@H](CCC(N)=O)NC(=O)[C@H](CC(N)=O)NC(=O)[C@@H](Cc2ccccc2)NC(=O)[C@H](Cc2ccccc2)NC(=O)c2ccccc2NC(=O)[C@@H](Cc2ccccc2)NC1=O` (cyclo([2Abz]F[dF]NQYV[Orn]L[dF])), the MIC in the data set with Pseudomonas aeruginosa [6] came out at 100 µM (≈ 129 µg/mL); against Staphylococcus aureus [9], 6.25 µM (≈ 8.08 µg/mL); in the data set with Escherichia coli, 50 µM (≈ 64.6 µg/mL). Moreover, in data set [12], the solubility entry is on record as “Insoluble”.
`C[C@@H]1[C@H](O)[C@@H](C)/C=C/C=C/C=C/C=C/C=C/C=C/C=C/[C@H](O[C@@H]2O[C@H](C)[C@@H](O)[C@H](N)[C@@H]2O)C[C@@H]2O[C@](O)(C[C@@H](O)C[C@@H](O)[C@H](O)CC[C@@H](O)C[C@@H](O)CC(=O)O[C@H]1C)C[C@H](O)[C@H]2C(=O)O` [AMPHOTERICIN B] came in with an MIC against Candida albicans [8] of 1.56 µM (≈ 1.44 µg/mL).
